Test results as given in ChEMBL document CHEMBL3875169, “Synthesis, in vitro anticancer and antibacterial activities and in silico studies of new 4-substituted 1,2,3-triazole-coumarin hybrids” (Eur J Med Chem, 2016).
≈ marks a conversion by molar mass, not a printed value.

What was measured:
[1] = Growth inhibition of human HepG2 cells after 72 hrs by MTT assay; type: functional, cell-based; settings: HepG2, 72 h
Outline: (§1)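 Monolayers in DMEM with 10% FBS, 2 mM L-glutamine and penicillin/streptomycin, 37 °C, 5% CO2; 5000 cells/well seeded day 0. Compounds added as five 10-fold dilutions (0.01–100 µM), DMSO ≤0.1%, for 72 h. MTT absorbance converted to percentage growth (NIH formulas); IC50 by linear regression between bracketing concentrations, highest concentration reported with ">" when not reached. Quadruplicate points, three experiments.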

Enterococcus faecalis = assay: Antibacterial activity against Enterococcus faecalis after 16 to 20 hrs by broth microdilution method; type: functional
Outline: (§2)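 Broth microdilution per CLSI in cation (Ca2+, Mg2+)-adjusted Mueller-Hinton broth; compounds in serial two-fold dilutions, 256–0.25 µg/mL; direct colony suspension inoculum, final 5 x 10^5 CFU/mL; 35 ± 2 °C, 16–20 h, ambient air. MIC is the lowest concentration completely inhibiting visible growth versus growth control; with trailing, endpoint read at ≥80% growth reduction. E. coli ATCC 25922 and P. aeruginosa ATCC 27853 served as QC.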

Klebsiella pneumoniae = assay: Antibacterial activity against ESBL-producing Klebsiella pneumoniae ATCC 27736 after 16 to 20 hrs by broth microdilution method; type: functional; outline: as §2
[2] = Growth inhibition of human HeLa cells after 72 hrs by MTT assay; type: functional, cell-based; outline: as §1
[3] = Growth inhibition of human A549 cells after 72 hrs by MTT assay; type: functional, cell-based; settings: A549, 72 h; outline: as §1
[4] = Growth inhibition of human WI38 cells after 72 hrs by MTT assay; type: cell-based; settings: WI-38, 72 h; outline: as §1
[5] = Growth inhibition of human SW620 cells after 72 hrs by MTT assay; type: functional, cell-based; settings: SW-620, 72 h; outline: as §1
[6] = Growth inhibition of human CFPAC-1 cells after 72 hrs by MTT assay; type: functional, cell-based; settings: CFPAC-1, 72 h; outline: as §1
Escherichia coli = assay: Antibacterial activity against Escherichia coli ATCC 25925 after 16 to 20 hrs by broth microdilution method; type: functional; settings: read-out: MIC=>80; outline: as §2
Pseudomonas aeruginosa = assay: Antibacterial activity against Pseudomonas aeruginosa ATCC 27853 after 16 to 20 hrs by broth microdilution method; type: functional; outline: as §2
Acinetobacter baumannii = assay: Antibacterial activity against Acinetobacter baumannii ATCC 19606 after 16 to 20 hrs by broth microdilution method; type: functional; outline: as §2
Staphylococcus aureus = assay: Antibacterial activity against Staphylococcus aureus ATCC 25923 after 16 to 20 hrs by broth microdilution method; type: functional; outline: as §2
A549 = assay: Selectivity index, ratio of IC50 for […] cells to IC50 for human A549 cells; type: functional

| Structure (SMILES) | IC50 [1] | MIC80 (Enterococcus faecalis) | MIC80 (Klebsiella pneumoniae) | IC50 [2] | IC50 [3] | IC50 [4] | IC50 [5] | IC50 [6] | MIC (Escherichia coli) | MIC80 (Pseudomonas aeruginosa) | MIC80 (Acinetobacter baumannii) | MIC80 (Staphylococcus aureus) | Ratio IC50 (A549) |
| --- | --- | --- | --- | --- | --- | --- | --- | --- | --- | --- | --- | --- | --- |
| CCCCCCCCc1cn(Cc2cc(=O)oc3cc(O)ccc23)nn1 | 34.2 µM | 256 µg/mL (≈ 720 µM) | > 256 µg/mL | 35.1 µM | 46 µM | 43.4 µM | 50.9 µM | 62.6 µM | > 256 µg/mL | > 256 µg/mL | > 256 µg/mL | > 256 µg/mL |  |
| Cc1ccc2nc(-c3ccc(NCc4cn(Cc5cc(=O)oc6cc(O)ccc56)nn4)cc3)sc2c1 | 52.8 µM |  |  | 7.26 µM | 16.2 µM |  | 90 µM | 10.5 µM |  |  |  |  |  |
| CC(O)c1cn(Cc2cc(=O)oc3cc(O)ccc23)nn1 (centres undefined) | > 100 µM |  |  | > 100 µM | > 100 µM |  | > 100 µM | > 100 µM |  |  |  |  |  |
| O=c1cc(Cn2cc(CNS(=O)(=O)c3ccc(F)cc3Cl)nn2)c2ccc(O)cc2o1 | 74.8 µM | 32 µg/mL (≈ 68.8 µM) | > 256 µg/mL | 74.9 µM | 91.9 µM | 1.45 µM | > 100 µM | > 100 µM | > 256 µg/mL | > 256 µg/mL | > 256 µg/mL | > 256 µg/mL |  |
| CC(C)(O/N=C(\C(=O)N[C@@H]1C(=O)N2C(C(=O)[O-])=C(C[n+]3ccccc3)CS[C@H]12)c1csc(N)n1)C(=O)O [CEFTAZIDIME] |  | 256 µg/mL (≈ 468 µM) | > 256 µg/mL |  |  |  |  |  | 0.5 µg/mL (≈ 0.915 µM) | 4 µg/mL (≈ 7.32 µM) | 16 µg/mL (≈ 29.3 µM) | 64 µg/mL (≈ 117 µM) |  |
| O=c1cc(Cn2cc(CNS(=O)(=O)c3ccc(Cl)cc3)nn2)c2ccc(O)cc2o1 | 31.4 µM |  |  | 58.5 µM | 47.9 µM | 0.82 µM | > 100 µM | 81.9 µM |  |  |  |  |  |
| O=c1cc(Cn2cc(-c3cc(F)cc(F)c3)nn2)c2ccc(O)cc2o1 | 38.9 µM |  |  | 27.6 µM | 21.1 µM |  | 66.7 µM | > 100 µM |  |  |  |  | >4 |
| O=c1cc(Cn2cc(CCCCl)nn2)c2ccc(O)cc2o1 | > 100 µM |  |  | 49.6 µM | 30.1 µM |  | 59.8 µM | 75.8 µM |  |  |  |  |  |
| O=c1cc(Cn2cc(-c3ccc(Br)cc3)nn2)c2ccc(O)cc2o1 | 61.1 µM | 256 µg/mL (≈ 643 µM) | > 256 µg/mL | 40.2 µM | 32.3 µM |  | 97.7 µM | 52.9 µM | > 256 µg/mL | > 256 µg/mL | > 256 µg/mL | > 256 µg/mL |  |
| Cc1ccc(S(=O)(=O)NCc2cn(Cc3cc(=O)oc4cc(O)ccc34)nn2)cc1 | 29.8 µM | 64 µg/mL (≈ 150 µM) | > 256 µg/mL | 55.7 µM | 46.4 µM | 0.03 µM | 92.2 µM | 68.9 µM | > 256 µg/mL | > 256 µg/mL | > 256 µg/mL | 256 µg/mL (≈ 600 µM) |  |
| CCCCc1ccc(-c2cn(Cc3cc(=O)oc4cc(O)ccc34)nn2)cc1 | 48.4 µM | 64 µg/mL (≈ 170 µM) | > 256 µg/mL | 39 µM | 13.8 µM |  | 49.2 µM | 69.8 µM | > 256 µg/mL | > 256 µg/mL | > 256 µg/mL | > 256 µg/mL |  |
| O=c1cc(Cn2cc(CCCCO)nn2)c2ccc(O)cc2o1 | > 100 µM |  |  | > 100 µM | > 100 µM |  | > 100 µM | > 100 µM |  |  |  |  |  |
| O=c1cc(Cn2cc(CCO)nn2)c2ccc(O)cc2o1 | > 100 µM |  |  | > 100 µM | 90.3 µM |  | > 100 µM | > 100 µM |  |  |  |  |  |
| O=c1cc(Cn2cc(CSC(=S)N3CCOCC3)nn2)c2ccc(O)cc2o1 | 99.4 µM | 32 µg/mL (≈ 76.5 µM) | > 256 µg/mL | 40.8 µM | 70.2 µM | 59.1 µM | ≥ 100 µM | 56.3 µM | > 256 µg/mL | > 256 µg/mL | > 256 µg/mL | > 256 µg/mL |  |
| Cc1ccc2c(Cn3cc(CNc4ccc(-c5nc6ccc(C)cc6s5)cc4)nn3)cc(=O)oc2c1 | 94.7 µM |  |  | 51.4 µM | 46.2 µM |  | ≥ 100 µM | 34.9 µM |  |  |  |  |  |
| CC(C)(C)OC(=O)N1CCN(C(=S)SCc2cn(Cc3cc(=O)oc4cc(O)ccc34)nn2)CC1 | 56.9 µM |  |  | 48 µM | 35.4 µM | 2.82 µM | > 100 µM | 88.5 µM |  |  |  |  |  |
| O=c1cc(Cn2cc(CNS(=O)(=O)c3ccc([N+](=O)[O-])cc3)nn2)c2ccc(O)cc2o1 | > 100 µM | 256 µg/mL (≈ 560 µM) | > 256 µg/mL | > 100 µM | > 100 µM | < 0.01 µM | > 100 µM | > 100 µM | > 256 µg/mL | > 256 µg/mL | > 256 µg/mL | > 256 µg/mL |  |
| CCCCCc1ccc(-c2cn(Cc3cc(=O)oc4cc(O)ccc34)nn2)cc1 | 27.3 µM | 8 µg/mL (≈ 20.5 µM) | > 256 µg/mL | 24.6 µM | 13.7 µM |  | 39.6 µM | 50.4 µM | > 256 µg/mL | > 256 µg/mL | > 256 µg/mL | > 256 µg/mL |  |
| CCCCCCc1cn(Cc2cc(=O)oc3cc(O)ccc23)nn1 | 61.6 µM |  |  | 59 µM | 66.2 µM | 58.5 µM | > 100 µM | > 100 µM |  |  |  |  |  |
| Cn1c(-c2cn(Cc3cc(=O)oc4cc(O)ccc34)nn2)nc2ccccc21 | 70.7 µM |  |  | 49.1 µM | > 100 µM |  | > 100 µM | 76.5 µM |  |  |  |  |  |
| O=C(O)c1cn(C2CC2)c2cc(N3CCNCC3)c(F)cc2c1=O [CIPROFLOXACIN] |  | 0.5 µg/mL (≈ 1.51 µM) | > 256 µg/mL |  |  |  |  |  | < 0.125 µg/mL | < 0.125 µg/mL | < 0.125 µg/mL | 0.25 µg/mL (≈ 0.754 µM) |  |
| O=c1cc(Cn2cc(CSC(=S)N3CCNCC3)nn2)c2ccc(O)cc2o1 | > 100 µM | 16 µg/mL (≈ 38.3 µM) | > 256 µg/mL | > 100 µM | 96 µM | > 100 µM | > 100 µM | > 100 µM | > 256 µg/mL | > 256 µg/mL | > 256 µg/mL | > 256 µg/mL |  |
| CCCCCCc1ccc(-c2cn(Cc3cc(=O)oc4cc(O)ccc34)nn2)cc1 | 9.16 µM | 16 µg/mL (≈ 39.7 µM) | > 256 µg/mL | 8.73 µM | 8.87 µM | 14 µM | 36.8 µM | > 100 µM | > 256 µg/mL | > 256 µg/mL | > 256 µg/mL | > 256 µg/mL |  |
| CC(C)(C)c1cn(Cc2cc(=O)oc3cc(O)ccc23)nn1 | > 100 µM | 128 µg/mL (≈ 428 µM) | > 256 µg/mL | 81.1 µM | 67.6 µM |  | > 100 µM | > 100 µM | > 256 µg/mL | > 256 µg/mL | > 256 µg/mL | > 256 µg/mL |  |
| O=c1cc(Cn2cc(CNS(=O)(=O)c3ccc(F)cc3)nn2)c2ccc(O)cc2o1 | 76.7 µM | 64 µg/mL (≈ 149 µM) | > 256 µg/mL | > 100 µM | 88.5 µM | 24.9 µM | > 100 µM | > 100 µM | > 256 µg/mL | > 256 µg/mL | > 256 µg/mL | > 256 µg/mL |  |
| O=c1cc(Cn2cc(C3CC3)nn2)c2ccc(O)cc2o1 | > 100 µM |  |  | > 100 µM | 91.7 µM |  | > 100 µM | > 100 µM |  |  |  |  |  |
| O=c1cc(Cn2cc(CCCO)nn2)c2ccc(O)cc2o1 | > 100 µM |  |  | 90.2 µM | 96.2 µM |  | > 100 µM | > 100 µM |  |  |  |  |  |
| O=c1cc(Cn2cc(CCc3ccccc3)nn2)c2ccc(O)cc2o1 | 50.5 µM |  |  | 35.1 µM | 24.8 µM |  | 84.4 µM | > 100 µM |  |  |  |  | >4 |
| CCCC1CCC(c2ccc(-c3cn(Cc4cc(=O)oc5cc(O)ccc45)nn3)cc2)CC1 (centres undefined) | 30.4 µM | 64 µg/mL (≈ 144 µM) | > 256 µg/mL | 34.3 µM | 41 µM | 7.91 µM | 37.5 µM | 52.8 µM | > 256 µg/mL | > 256 µg/mL | > 256 µg/mL | > 256 µg/mL |  |
